Measured values as given in article PMC2659781 (Drug metabolism and disposition: the biological fate of …, 2008).
In brackets after ≈: the same amount, converted by molar mass. Entries after “also recorded” stand apart in the source; their conditions may differ.

Assays:
[1] = tested on: 20-HETE formation in rat brain cortical microsomes; assay: Inhibition of 20-HETE formation in rat brain cortical microsomes; assay type: biochemical; conditions: for 20-HETE formation rate, % of control incubation: HET0016 48.5 nM, 100 μM arachidonic acid
[2] = tested on: 20-HETE formation in brain cortical microsomes; assay: Ex vivo 20-HETE formation in brain cortical microsomes from treated rats; set-up: species or system rat; conditions: 1 mg/kg iv, one hour after dosing, incubated in the absence of inhibitor
Outline: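 Rats got 1 mg/kg test compound iv or vehicle (n = 6 per group); cortex was taken 1 h post-dose. Microsomes were made by differential centrifugation in pH 7.4 tris/KCl/DTT/EDTA/20% glycerol buffer with PMSF and BHT. 325μg protein was incubated without added inhibitor in 0.12 M potassium phosphate/5mM MgCl2 with 100μM arachidonic acid. NADPH 1mM was added at start and at 30 min; 37°C, 60 min. 20-HETE d6 internal standard, diethyl ether extraction, MS.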

[3] = Aqueous solubility of HET0016 in ddH2O and 15% HPβCD; assay type: physicochemical
[4] = tested on: brain cortical 20-HETE tissue concentrations; assay: Brain cortical 20-HETE tissue concentration after iv HET0016; assay type: in vivo, rat
[5] = 1 hour after intraperitoneal 10 mg/kg dose in lecithin; ref Poloyac et al., 2006; cited from earlier work
[6] = ref Nakamura et al., 2003, cited from earlier work

## CCCCc1ccc(N=CNO)c(C)c1 [HET0016, N-Hydroxy-N′-(4-n-butyl-2-methylphenyl)formamidine]
[1]; HET0016 30 nM
  reduction in 20-HETE formation rate: ~ 70%
[1]; with 10 minute pre-incubation
  20-HETE formation rate, % of control incubation: 4.92 ± 0.19%
[1]; without pre-incubation
  20-HETE formation rate, % of control incubation: 4.89 ± 0.46%
[1]; in vitro
  concentrations of HET0016 required for 20-HETE inhibition in the rat brain: 30 to 90 nM
[1]; pre-incubation versus no pre-incubation
  need for metabolic activation to inhibit 20-HETE formation: does not require metabolic activation
[1]; rat brain cortical microsomes, 24 nM HET0016, arachidonic acid up to 120 μM
  mechanism of inhibition of 20-HETE formation: non-competitive inhibitor; also recorded: non-competitive inhibition
[2]
  ex vivo 20-HETE formation in microsomes of treated animals: persistent inhibition
[3]; 15% HPβCD
  solubility at 48 h: 453 ± 63.3 µg/mL (≈ 2190 µM)
[3]; distilled, deionized water
  solubility at 48 h: 34.2 ± 31.2 µg/mL (≈ 166 µM)
[4]; 1 mg/kg iv
  time 20-HETE tissue concentrations remained significantly reduced: 60 min
  time of return of 20-HETE to control levels: ≤ 24 h
  time to reduction of brain 20-HETE after administration: ≤ 5 min
[4]; 1 mg/kg iv, 180 minutes
  20-HETE concentration recovery (of control): 70%
[4]; data not shown
  20-HETE concentrations in brain tissue of treated animals (chromatograms): near or below the limits of detection
[4]; single iv dose 1 mg/kg, HPβCD formulation, from 289 pmol/g
  rat brain 20-HETE concentration after dosing: 91 pmol/g
[5]
  brain concentration as % of plasma concentration: less than 10%
[6]; acidic pH
  stability: instability
[6]; neutral pH
  aqueous solubility: poor aqueous solubility
